From PubChem
NSD2 HMT inh – NSD2 histone methyltransferase inhibitors, primary screen, biochemical, AlphaScreen, single concentration, set 2; Histone-lysine N-methyltransferase NSD2 (Homo sapiens), O96028; NSD2 peptide methylation, 120 min; inhibition, % at 12.5 µM; 310,000 compounds, 0.54% hits; AID 743445, 2014; in the data active means inhibition above about 50%
UHRF1 MBD2 ctr – UHRF1 methylated DNA binding inhibitors, primary screen, counter-screen for MBD2 inhibitor project, biochemical, TR-FRET, human UHRF1, single concentration | E3 ubiquitin-protein ligase UHRF1 (Homo sapiens), Q96T88 | UHRF1 binding to methylated oligo | inhibition, % at 4.4 µM | 370,000 compounds, 0.75% hits | AID 687016, 2013; in the data active means inhibition above about 21%;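 further: UHRF1 SRA domain binding a hemimethylated CpG hairpin DNA probe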
TDP2 absorb – human TDP2 enzyme inhibitors, primary screen, biochemical, epi absorbance, recombinant enzyme; Tyrosyl-DNA phosphodiesterase 2 (Homo sapiens), O95551; T5PNP hydrolysis, p-nitrophenol absorbance 415 nm; inhibition, % at 12.8 µM; 370,000 compounds, 0.34% hits; AID 720702, 2013;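 active means inhibition above the mean of all tested compounds plus 3 SD, set per campaign, cut at about 25% in these data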
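Material: recombinant human TDP2; quantity: TDP2 enzyme at 120 nM final; medium: Tris-HCl pH 7.5 with MgCl2; compound: single concentration, 12.8 µM nominal, with 1% DMSO; incubation: 2 h enzyme incubation at 37 °C; signal: epi absorbance; measure: percent inhibition; benchmarks: high control without enzyme, low control DMSO plus TDP2; repeats: singlicate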
MBD2 DNA inh – inhibitors of MBD2 binding to methylated DNA, primary screen, biochemical, TR-FRET, DNA-binding domain, human | Methyl-CpG-binding domain protein 2 (Homo sapiens), Q9UBB5 | MBD2 binding to methylated oligonucleotide | inhibition, % at 4.4 µM | 370,000 compounds, 0.31% hits | AID 686964, 2013; in the data active means inhibition above about 13%
LEDGF integ inh – blockers of LEDGF/p75-dependent integrase strand transfer – biochemical, TR-FRET, high throughput, primary screen; HIV-1 integrase (with human LEDGF/p75); TR-FRET IN-LEDGF/p75 DNA integration, Eu/Cy5; inhibition, % at 3.7 µM; 370,000 compounds, 0.64% hits;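 active means inhibition above the screen-wide mean plus 3 SD, cut at about 13% in these data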;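 further: signal is the Cy5 over europium emission ratio at 671 and 618 nm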
Casp6 inh – human caspase-6 inhibitors, primary screen, biochemical, VEID-R110 fluorescence, single point, set 2. P55212. purified caspase-6, Z-VEID-R110 cleavage fluorescence. inhibition, % at 12.5 µM. 350,000 compounds, 0.53% hits. AID 686996, 2013;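 active means mean inhibition across replicates at least about 35%, with every replicate also reaching that limit, limit read from the data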
Target sequence (P55212 24-179 limits assumed): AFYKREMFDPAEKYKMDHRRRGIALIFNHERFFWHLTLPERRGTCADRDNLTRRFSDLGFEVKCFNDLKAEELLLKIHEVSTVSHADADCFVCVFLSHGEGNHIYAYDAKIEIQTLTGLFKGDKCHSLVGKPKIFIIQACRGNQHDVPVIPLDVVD
Target sequence (P55212 194-293 limits assumed): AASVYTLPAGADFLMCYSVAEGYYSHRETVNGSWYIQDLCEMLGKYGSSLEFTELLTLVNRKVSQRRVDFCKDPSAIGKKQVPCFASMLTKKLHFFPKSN
TDP2 inh conf – human TDP2 enzyme inhibitors, retest, confirmation, biochemical, epi absorbance, recombinant enzyme | shares compounds with TDP2 absorb | absorbance read-out | inhibition, % at 12.8 µM | 1,100 compounds, 22% hits | AID 743263, 2014; in the data active means inhibition above about 25%
Numbers stand for hits; n = inactive; x = not tested or not shown. A selection: hits, their analogues and other compounds. The true share with any hit is near 1.8%.

SMILES	NSD2 HMT inh	UHRF1 MBD2 ctr	TDP2 absorb	MBD2 DNA inh	LEDGF integ inh	Casp6 inh	TDP2 inh conf
CN(C)C(CNC(=O)c1ccc(NS(=O)(=O)c2ccc(F)cc2)cc1)c1ccco1 (stereo not drawn)	n	n	27	n	n	n	n
C=CCOc1cccc(C2C(C(=O)c3ccco3)=C(O)C(=O)N2CCN2CCOCC2)c1 (stereo not drawn)	n	n	41	n	n	n	n
O=C(NCc1ccc(F)cc1)c1noc2c1CCCC2	n	x	x	x	x	n	x
COc1cc(/C=N/NC(=O)c2cc(C3CC3)[nH]n2)ccc1O	n	n	n	n	n	n	x
Brc1cc2c(cc1CN1CCc3ccccc3C1)OCO2	n	n	26	n	n	n	n
COC1=C[C@H](C(=O)NCc2ccc(Cl)cc2)C(C)C(c2ccccc2)CC1=O (stereo partly drawn)	x	n	n	n	n	x	x
CNC(=S)N/N=C/c1ccc(-c2cccc(C(=O)O)c2)o1	n	n	n	n	n	n	x
COc1ccc(C)cc1NC(=O)C(NCC(O)c1ccccc1)c1ccccc1 (stereo not drawn)	n	n	26	n	n	n	n
O=C(Nc1cccc2nsnc12)c1ccc(-c2ccc(Br)cc2)o1	n	n	25	n	n	x	n
C[C@@H]1CN([C@H](C)CO)C(=O)Cc2cc(NC(=O)CCN3CCOCC3)ccc2O[C@@H]1CN(C)S(=O)(=O)c1cccs1	x	x	x	x	x	n	x
Cc1nn(-c2ccccc2)c2c1C(c1ccco1)C(C#N)=C(N)O2 (stereo not drawn)	x	n	n	n	n	x	x
Cc1noc(C)c1S(=O)(=O)N1CCCC(C(=O)NCc2ccccc2Cl)C1 (stereo not drawn)	n	n	27	n	n	n	n
CCOC(=O)C1=C(Cc2ccc(C)cc2)C(=O)c2ccccc2C1=O	n	n	31	n	n	n	27
CC(=O)c1c(C)oc2c1cc(NS(=O)(=O)c1ccc(C(=O)O)cc1)c1ccccc12	n	n	29	n	n	n	n
COc1ccc(NC2=C(NCCO)C(=O)c3ccccc3C2=O)cc1	x	n	36	n	n	88	34
C[C@@H]1CCCCO[C@H](CN(C)C(=O)CCCN(C)C)[C@H](C)CN([C@@H](C)CO)C(=O)c2cc(NC(=O)C3CCCCC3)ccc2O1	x	x	x	x	x	n	x
COc1cccc(Nc2nc(C(N)C(C)C)cs2)n1 (stereo not drawn)	n	n	n	n	n	n	x
CNC[C@H]1Oc2cc(C#CC(C)(C)O)ccc2S(=O)(=O)N([C@H](C)CO)C[C@@H]1C	x	x	x	x	x	n	x
COc1cc(/C=C2\C(=O)N(c3ccccc3)N=C2C)ccc1Oc1ccc([N+](=O)[O-])cc1[N+](=O)[O-]	n	n	65	n	n	x	n
CCCN1C[C@H](C)[C@@H](OC)CN(C)C(=O)c2cc(NC(=O)c3ccccc3)ccc2OC[C@@H]1C	x	x	x	x	x	n	x
COc1cc(CNCc2ccc(Br)cc2)cc(OC)c1	n	n	25	n	n	n	n
Nc1ccc(OC(=O)Nc2ccc(O)cc2)cc1	n	n	30	n	n	61	n
NC(=O)c1ccc(NC(=O)COC(=O)c2cc3c(s2)CCC3)cc1	n	n	n	n	n	n	x
O=C1CN(Cc2ccc(F)cc2)C[C@@H]2[C@H](c3ccc(-c4cccnc4)cc3)[C@@H](CO)N12	x	x	x	x	x	n	x
COc1cccc(NC(=O)c2cccc(C(=O)Nc3cccc(OC)c3)n2)c1	n	n	25	n	n	n	n
COC1=C(Nc2ccc(O)cc2)C(=O)c2ccccc2C1=O	n	n	48	n	n	n	n
Cc1nc2c3ccccc3nc(NNC(=O)CCC(=O)N3CCC(C)CC3)n2n1	n	n	29	n	n	n	n
